Screening data deposited in PubChem BioAssay by Broad Institute.
S100A4 inh HTS = blocks human S100A4 binding to myosin IIA peptide. AID 652163. P26447. 360,000 compounds, 0.14% hits. inhibition, % at 10.7 µM. S100A4/TAMRA-MyoIIA peptide fluorescence polarization;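 active means mean inhibition of at least 70% across replicates, with every replicate also reaching that level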
Target sequence (P26447 whole entry, looked up): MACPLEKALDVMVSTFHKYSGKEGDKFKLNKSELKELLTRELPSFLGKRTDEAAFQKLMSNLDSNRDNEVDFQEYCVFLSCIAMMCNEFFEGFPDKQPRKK
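System – human S100A4 monomer protein, biochemical binding assay · Buffer or medium – Calcium-containing HEPES buffer, pH 7.2 · Timing – 5 min between mix addition and reading · Also added – TAMRA-labelled myosin IIA heavy-chain peptide probe, 5 nM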
XiGFP reactiv = activators of X-chromosome reactivation in mouse fibroblasts. XiGFP mouse fibroblasts, % GFP-positive cells imaging, 3 d; cells co-treated with 5-aza-dC sensitizer; scaled so ellipticine positive control = 100%. activation, % at 7.58 µM. 360,000 compounds, 0.055% hits. AID 743238;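 active means mean normalized replicate activation at least 10% and every replicate at or above 10%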
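System: SV40-immortalized XiGFP fibroblast cells, line 68-5-11 / Incubation: 3-day compound exposure, then 15 min fixation at room temperature / Compound: single concentration per compound, delivered by pin transfer / Buffer or medium: DMEM plus 5-aza-dC sensitizer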
E-selectin induc = E-selectin induction on HUVECs; P16581; HUVEC E-selectin immunofluorescence imaging; normalized: neutral wells 0, TNF-alpha wells 100; activation, % at 7.58 µM; 260,000 compounds, 0.37% hits; AID 686992;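 active means mean E-selectin-positive cell signal at least 10% of the positive control, reached in at least 60% of replicates, without over 20% cell loss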
Target sequence (P16581 whole entry, looked up): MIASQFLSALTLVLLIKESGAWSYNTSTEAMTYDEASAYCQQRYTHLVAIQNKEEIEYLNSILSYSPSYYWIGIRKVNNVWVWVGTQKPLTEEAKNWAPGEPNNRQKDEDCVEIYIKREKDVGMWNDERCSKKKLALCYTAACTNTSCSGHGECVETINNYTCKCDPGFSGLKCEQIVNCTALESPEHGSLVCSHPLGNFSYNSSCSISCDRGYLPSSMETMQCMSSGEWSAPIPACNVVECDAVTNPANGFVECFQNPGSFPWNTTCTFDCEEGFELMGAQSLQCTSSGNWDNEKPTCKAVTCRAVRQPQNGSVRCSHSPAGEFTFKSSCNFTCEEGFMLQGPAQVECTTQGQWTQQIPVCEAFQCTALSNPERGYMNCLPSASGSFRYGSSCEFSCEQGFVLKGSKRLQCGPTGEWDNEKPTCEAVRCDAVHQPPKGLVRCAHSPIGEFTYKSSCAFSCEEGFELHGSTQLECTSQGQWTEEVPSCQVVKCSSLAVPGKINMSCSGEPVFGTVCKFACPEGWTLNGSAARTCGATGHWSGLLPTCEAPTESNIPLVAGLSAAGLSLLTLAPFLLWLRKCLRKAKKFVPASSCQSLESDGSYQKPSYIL
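Assay system: HUVEC, human umbilical vein endothelial cells / Amount: 3,000 HUVEC/well / Controls: TNF-alpha positive control, DMSO neutral control / Compound dosing: single concentration / Medium: EGM-2 over gelatin coat / Evaluation: percent E-selectin-positive cells / Signal: immunofluorescence imaging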
DENV2 CPE rescue = inhibitors of DENV2 cytopathic effect. DENV2-infected cells, cytopathic effect rescue, plate reader. CPE inhibition, % at 9.99 µM. 350,000 compounds, 1.7% hits. AID 651640; in the data active means CPE inhibition above about 20%, passing the limit was not always enough; tested in BHK-21 cells
Large screens that a line does not name were inactive. Rows were chosen to be rich in hits. Some 2% of all compounds tested hit in one or more screens of this group.

O=C(Nc1ccccc1)N1Cc2ccccc2-n2nncc2C1	none (no result: E-selectin induc)
CCC(=NCCN1CCOCC1)c1c(O)n(C2CCCCC2)c(=O)[nH]c1=O	E-selectin induc 30
O=C1N(c2ccccc2)C(c2cccnc2)N2CCCN12 (stereo not drawn)	none
Cc1c(CCC(=O)N2C[C@H]3C[C@@H](C2)c2cccc(=O)n2C3)c(=O)oc2c(C)c(O)ccc12	DENV2 CPE rescue 56 (no result: XiGFP reactiv, E-selectin induc)
CN(C)C(Cc1ccccc1)C(=O)c1ccccc1 (stereo not drawn)	none (no result: E-selectin induc)
Cc1ccccc1OP(=O)(Oc1ccccc1C)N1CCOCC1	none
CCN1/C(=C/C=C/C2=[N+](CC)c3ccccc3C2(C)C)C(C)(C)c2ccccc21	S100A4 inh HTS active, E-selectin induc 131
CC(C)c1oc(=O)cc2c1[C@@H](O)[C@H]1OC(=O)[C@@]3(C)CC[C@@H](O)[C@@]2(C)C13 (stereo partly drawn)	none (no result: E-selectin induc)
CCC(=Nc1ccc(OC)cc1OC)c1c(O)n(C2CCCCC2)c(=O)[nH]c1=O	none (no result: S100A4 inh HTS, XiGFP reactiv, DENV2 CPE rescue)
C=C[C@@H]1C2=CCOC(=O)C2=CO[C@H]1O[C@@H]1O[C@H](CO)[C@@H](O)[C@H](O)[C@H]1O	DENV2 CPE rescue 23
Cc1ccc(N)c(N)c1	none (no result: XiGFP reactiv, E-selectin induc)
Cc1cc(=O)oc2cc(OCC(=O)N3CCN(Cc4ccccc4)CC3)ccc12	none
O=C(OC1CC2CCC(N2)C1C(=O)O)c1ccccc1 (stereo not drawn)	none (no result: XiGFP reactiv, E-selectin induc)
c1cncc(C2Nc3cccc4cccc(c34)N2)c1	none
CC(C)c1oc(=O)cc2c1[C@@H](O)[C@H]1OC(=O)[C@@]3(C)C[C@@H](O)[C@@H](O)[C@@]2(C)C13 (stereo partly drawn)	DENV2 CPE rescue 87
O=C1CC(=O)N(Cc2ccccc2)C(=S)N1	DENV2 CPE rescue 23
O=[N+]([O-])c1ccc(N(CCO)CCO)c2c1no[n+]2[O-]	none
O=C1NC(=O)N(c2ccc3c(c2)OCO3)C(=O)/C1=C/c1ccc(N2CCCC2)o1	DENV2 CPE rescue 77 (no result: E-selectin induc)
CCOC(=O)c1ccc(N=Cc2c(O)n(-c3ccccc3F)c(=S)[nH]c2=O)cc1	S100A4 inh HTS 122 (no result: E-selectin induc)
Cc1ccccc1-[n+]1c(-c2ccccc2)cc(-c2ccccc2)cc1-c1ccccc1	DENV2 CPE rescue 76
Cc1[nH]c2ccc(O)cc2c1CCN	DENV2 CPE rescue 55
CCOC(=O)c1cccc(C2=C(CNC(=O)c3ocnc3C)[C@H]3CC[C@@H](C2)N3Cc2ccccc2)c1	none (no result: E-selectin induc)
CN(C)CC#Cc1ccc([C@@H]2[C@H]3CN(C(=O)Cc4ccccn4)CCCCN3[C@H]2CO)cc1	DENV2 CPE rescue 30
COC(=O)C1=C(c2cccc(OCc3ccccc3)c2)C[C@@H]2CC[C@H]1N2C(=O)NCc1ccc(Cl)cc1	DENV2 CPE rescue 25
CN1CCN(c2ccc([N+](=O)[O-])c3no[n+]([O-])c23)CC1	S100A4 inh HTS 112
CCN1C[C@]2(COC)CC[C@H](OC)[C@@]34C5C[C@H]6C(=O)C5[C@](O)(C[C@H]6OC)[C@@](O)(C(OC)C23)[C@@H]14 (stereo partly drawn)	DENV2 CPE rescue 44 (no result: XiGFP reactiv, E-selectin induc)
Cc1ccc(C(=O)NC(O)C(Cl)(Cl)Cl)cc1 (stereo not drawn)	none (no result: S100A4 inh HTS, E-selectin induc, DENV2 CPE rescue)
COc1cc2c(c(OC)c1OC)-c1ccc(O)c(=O)cc1C(NC(C)=O)CC2 (stereo not drawn)	none
COc1ccc(CC(=O)N(CCN(C)C)CC2CCCN(Cc3ccccc3F)C2)cc1 (stereo not drawn)	DENV2 CPE rescue 27
COc1ccc(CC(=O)N2C[C@H]3C[C@@H](C2)c2cccc(=O)n2C3)cc1	DENV2 CPE rescue 27 (no result: XiGFP reactiv, E-selectin induc)
Cc1cccn2c(=O)c3c(nc12)N1CCCCCC1C1(C3)C(=O)N(C)C(=O)N(C)C1=O (stereo not drawn)	E-selectin induc 55
Cc1cc(=O)oc2cc(OCC(=O)N3CCC(C(=O)O)(c4ccccc4)CC3)ccc12	DENV2 CPE rescue 75 (no result: XiGFP reactiv, E-selectin induc)
CCOS(C)(=O)=O	DENV2 CPE rescue 48 (no result: XiGFP reactiv, E-selectin induc)
CC[C@H](C)[C@@H]1NC(=O)CNC(=O)c2csc(n2)[C@H](C(C)(C)O)OC(=O)C(C)(C)[C@H](CCCC(C)(Cl)Cl)OC(=O)c2csc1n2	none
COC(=O)OCC12CCC(O1)C1(C)C(=O)OCC21 (stereo not drawn)	none (no result: S100A4 inh HTS, E-selectin induc, DENV2 CPE rescue)
CN(c1ccc(OCC(=O)N2CCN(C/C=C/c3ccccc3)CC2)cc1)S(=O)(=O)c1cccs1	none (no result: E-selectin induc)
COC(=O)C1=C(c2cccc(OCc3ccccc3)c2)C[C@@H]2CC[C@H]1N2C(=O)NCCOc1ccccc1	DENV2 CPE rescue 90
CC(=O)O[C@H]1C[C@@H]2OC3C=C(C)CCC3(C)[C@@]1(C)[C@@]21CO1 (stereo partly drawn)	DENV2 CPE rescue 106 (no result: E-selectin induc)
COC(=O)C1=C(c2cccc(OCc3ccccc3)c2)C[C@@H]2CC[C@H]1N2C(=O)NCc1ccccc1	none
COC(=O)C1=C(c2cc3ccccc3s2)C[C@@H]2CC[C@H]1N2C(=O)NCc1ccccc1	DENV2 CPE rescue 117
O=C1NC(=O)C(CCc2ccncc2)(Cc2ccc(OCc3ccccc3)cc2)C(=O)N1	none (no result: E-selectin induc)
O=c1ccc2cc(OC3O[C@H](CO)[C@@H](O)[C@H](O)[C@H]3O)c(O)cc2o1 (stereo partly drawn)	none
CC(C)N(C(=O)CCl)c1ccccc1	E-selectin induc 83
ClC1=C(Cl)C2(Cl)C3C(Cl)C=CC3C1(Cl)C2(Cl)Cl (stereo not drawn)	DENV2 CPE rescue 28 (no result: XiGFP reactiv, E-selectin induc)
COC(=O)C1=C(c2ccc(F)cc2OCc2ccccc2)C[C@@H]2CC[C@H]1N2C(=O)N1CCC(O)(c2ccc(Cl)cc2)CC1	DENV2 CPE rescue 77
C[C@]12CC[C@H](N)CC1=CCC1C2CC[C@@]2(C)C1CC[C@@H]2O (stereo partly drawn)	none
COc1ccc(CC2C(=O)NC(C)C(=O)N(C)C3C(=O)N(C)C(Cc4ccc(O)c(c4)Oc4ccc(cc4)C3O)C(=O)NC(C)C(=O)NC(C)C(=O)N2C)cc1 (stereo not drawn)	DENV2 CPE rescue 107
O=C(NCc1cccnc1)Nc1ccc([N+](=O)[O-])cc1	DENV2 CPE rescue 36
O=C(Cc1ccccn1)N1CCCCN2[C@@H](CO)[C@@H](c3ccc(Br)cc3)[C@@H]2C1	DENV2 CPE rescue 33
O=C1CC(=O)N(c2ccccc2)C(=O)N1	none
Cc1c(CC(=O)N2C[C@H]3C[C@@H](C2)c2cccc(=O)n2C3)c(=O)oc2c(C)c(O)ccc12	none (no result: XiGFP reactiv, E-selectin induc)
COC(=O)C1=C(c2cccc(OCc3ccccc3)c2)C[C@@H]2CC[C@H]1N2C(=O)NCCOc1ccccc1Cl	none
CN1/C(=C\C=C2C(=O)NC(=O)NC2=O)C(C)(C)c2ccccc21	none (no result: E-selectin induc)
COC(=O)C1=C(c2cccc(OC)c2OC)C[C@@H]2CC[C@H]1N2C(=O)NCc1ccc(C(F)(F)F)cc1	none
COc1ccc(CCC(=O)N2C[C@H]3C[C@@H](C2)c2cccc(=O)n2C3)cc1	none (no result: XiGFP reactiv, E-selectin induc)
Cc1ccc(N)cc1N	DENV2 CPE rescue 66 (no result: XiGFP reactiv, E-selectin induc)
O=C(Cc1ccccn1)N1CCCCN2[C@H](C1)[C@H](c1ccc(-c3ccccc3)cc1)[C@@H]2CO	DENV2 CPE rescue 43
